Laboratory results as given in ChEMBL document CHEMBL4622988, “Elucidation of Mechanism for Ligand Efficacy at Leukotriene B4 Receptor 2 (BLT2)” (ACS Med Chem Lett, 2020).
Active and inactive are the calls of the source. The calls are words filed in the database; no cut-off is given here.

Columns and labels:
[1] = molecular target: T1, Leukotriene B4 receptor 2 (Homo sapiens) (UniProt Q9NPC1); experiment: Agonist activity at HA-epitope tagged human BLT2 expressed in CHOK1 cells assessed as induction of chemotactic motility at 300 nM incubated for 2 hrs by hematoxylin and eosin staining based optical microscopic method; assay type: cell-based; conditions: CHO-K1
T1 sequence (whole entry): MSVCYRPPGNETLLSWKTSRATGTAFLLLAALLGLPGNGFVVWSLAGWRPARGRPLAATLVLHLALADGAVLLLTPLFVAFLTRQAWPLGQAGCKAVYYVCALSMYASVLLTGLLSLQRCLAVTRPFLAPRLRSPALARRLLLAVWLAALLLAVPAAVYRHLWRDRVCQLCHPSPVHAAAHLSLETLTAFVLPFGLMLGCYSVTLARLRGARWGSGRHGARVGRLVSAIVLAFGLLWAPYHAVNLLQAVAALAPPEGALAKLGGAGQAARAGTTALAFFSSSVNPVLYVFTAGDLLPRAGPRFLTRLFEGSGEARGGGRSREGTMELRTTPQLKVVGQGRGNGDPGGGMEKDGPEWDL
Summary of the method: (§1)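 CHO cells were transfected with wild-type BLT2, the Y271A mutant or the Y271A/N275A double mutant, then exposed to agonist to induce chemotactic motility. Migrating cells were fixed and stained with hematoxylin/eosin for counting.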

CHO-K1 [2] = experiment: Agonist activity at HA-epitope tagged human BLT2 Y271A mutant expressed in CHOK1 cells assessed as induction of chemotactic motility at 300 nM incubated for 2 hrs by hematoxylin and eosin staining based optical microscopic method; assay type: cell-based; summary of the method: as §1
CHO-K1 [3] = experiment: Agonist activity at HA-epitope tagged human BLT2 Y271A/N275A double mutant expressed in CHOK1 cells assessed as induction of chemotactic motility at 300 nM incubated for 2 hrs by hematoxylin and eosin staining based optical microscopic method; assay type: cell-based; summary of the method: as §1
[4] = molecular target: T2, Leukotriene B4 receptor 2 (Homo sapiens, UniProt Q9NPC1); experiment: Displacement of [3H]LTB4 from HA-epitope tagged human BLT2 expressed in CHOK1 cells incubated for 60 mins by liquid scintillation counting method; assay type: cell-based, CHO-K1
T2 sequence (Q9NPC1 whole entry): T1 sequence (whole entry)
Summary of the method: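 Competition binding: test ligand competed with 3H-LTB4 for binding to membranes prepared from cells expressing BLT2.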

[5] = molecular target: T1, Leukotriene B4 receptor 2 (Homo sapiens); experiment: Agonist activity at HA-epitope tagged human BLT2 expressed in CHOK1 cells assessed as induction of chemotactic motility at 100 nM incubated for 2 hrs by hematoxylin and eosin staining based optical microscopic method; assay type: cell-based; conditions: CHO-K1; summary of the method: as §1
CHO-K1 [6] = experiment: Agonist activity at HA-epitope tagged human BLT2 Y271A/N275A double mutant expressed in CHOK1 cells assessed as induction of chemotactic motility at 100 nM incubated for 2 hrs by hematoxylin and eosin staining based optical microscopic method; assay type: cell-based; summary of the method: as §1
CHO-K1 [7] = experiment: Agonist activity at HA-epitope tagged human BLT2 Y271A mutant expressed in CHOK1 cells assessed as induction of chemotactic motility at 100 nM incubated for 2 hrs by hematoxylin and eosin staining based optical microscopic method; assay type: cell-based; summary of the method: as §1

| Kd ([4]; cho-k1) | Kd ([4]; read-out: Kd) | SMILES | Activity [1] | Activity (CHO-K1 [2]) | Activity (CHO-K1 [3]) | Activity [5] | Activity (CHO-K1 [6]) | Activity (CHO-K1 [7]) |
| --- | --- | --- | --- | --- | --- | --- | --- | --- |
|  |  | CCCCC/C=C\C[C@H](O)/C=C/C=C\C/C=C\CCCC(=O)O | Active | Active | inactive |  |  |  |
| Not Active |  | CCCCC(=O)N(Cc1ccc(-c2ccccc2C)cc1)c1ccccc1 |  |  |  |  |  |  |
|  | 0.0147 µM | CCCCC(=O)N(Cc1ccc(-c2ccccc2C(=O)O)cc1)c1ccccc1 |  |  |  | Active | inactive | inactive |
|  |  | CCCCC/C=C\C[C@@H](O)/C=C/C=C/C=C\[C@@H](O)CCCC(=O)O | Active | Active | inactive |  |  |  |
|  |  | CCCCC[C@H](O)/C=C/C=C/C/C=C\CCCC(=O)O |  |  |  | Active | inactive | inactive |
